ChEMBL document CHEMBL1128719, “The synthesis, structure-activity, and structure-side effect relationships of a series of 8-alkoxy- and 5-amino-8-alkoxyquinolone antibacterial agents” (J Med Chem, 1995)
In brackets after ≈: the same amount, converted by molar mass.

Legend:
Clostridioides difficile = assay: In vitro antibacterial activity was tested for Clostridium diff CD1-1; type: functional
Enterobacter cloacae = assay: In vitro antibacterial activity was tested for Enterobacter cloacae HA2646; type: functional
Enterococcus faecalis = assay: In vitro antibacterial activity was tested for Streptococcus faecalis MGH-2; type: functional
Method in brief: (§1)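 Microtitration (microdilution) MIC determination in μg/mL against a panel of Gram-positive, Gram-negative and anaerobic organisms. Values come from duplicate or triplicate experiments and are stated accurate to ±50%.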

Mus musculus [1] = species on record: Mus musculus; assay: (§2) Phototoxic skin reaction in depilated female CD-1 mice; type: toxicity, organism-based; settings: in vivo
Method in brief: (§3)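 Female CD-1 mice, depilated, given a single oral or subcutaneous dose. UVA (320–400 nm) exposure for 3 h, starting 1 h post-dose. Initial doses were 30, 100 and 300 mg/kg. PTD50 (dose giving phototoxic skin reaction in 50% of mice) derived by probit method. First day of positive reaction and no-effect dose taken from raw data.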

Escherichia coli [2] = assay: In vitro antibacterial activity was tested for Escherichia coli Vogel; type: functional; method in brief: as §1
Mus musculus [3] = species on record: Mus musculus; assay: Phototoxic skin reaction in depilated female CD-1 mice.; type: functional; method in brief: as §3
Staphylococcus aureus [4] = assay: In vitro antibacterial activity was tested for Staphylococcus aureus H228; type: functional; method in brief: as §1
Bacteroides fragilis = assay: In vitro antibacterial activity against Bacteroides fragilis BFA; type: functional; method in brief: as §1
Escherichia coli [5] = assay: In vitro antibacterial activity was tested for Escherichia coli H560; type: functional; method in brief: as §1
Clostridium perfringens = assay: In vitro antibacterial activity against Clostridium perfringens CP 3-1; type: functional
Cutibacterium acnes = assay: In vitro antibacterial activity was tested for Propion acnes PA5-1; type: functional; method in brief: as §1
Streptococcus pneumoniae = assay: In vitro antibacterial activity was tested for Streptococcus pneumoniae SV-1; type: functional; method in brief: as §1
Klebsiella pneumoniae = assay: In vitro antibacterial activity was tested for Klebsiella pneumoniae MGH-2; type: functional; method in brief: as §1
[6] = system: Peptoniphilus asaccharolyticus; assay: In vitro antibacterial activity was tested for Pepto asac PA 3-1; type: functional; method in brief: as §1
Streptococcus pyogenes = assay: In vitro antibacterial activity was tested for Streptococcus pyogenes C203; type: functional; method in brief: as §1
Pseudomonas aeruginosa = assay: In vitro antibacterial activity was tested for Pseudomonas aeruginosa UI-18; type: functional; method in brief: as §1
Providencia rettgeri = assay: In vitro antibacterial activity was tested for Providencia rettgeri H1771; type: functional; method in brief: as §1
Staphylococcus aureus [7] = assay: In vitro antibacterial activity was tested for Staphylococcus aureus UC-76; type: functional; method in brief: as §1
V79 = assay: Clonogenic cytotoxicity against Chinese hamster V-79 cells; type: functional, cell-based; settings: Cricetulus griseus
Mus musculus [8] = species on record: Mus musculus; assay: as §2; type: functional; method in brief: as §3

SMILES	MIC (Clostridioides difficile) [µg/mL]	MIC (Enterobacter cloacae) [µg/mL]	MIC (Enterococcus faecalis) [µg/mL]	PTD50 (Mus musculus [1]) [mg]	MIC (Escherichia coli [2]) [µg/mL]	No effect dose (Mus musculus [3]) [mg]	MIC (Staphylococcus aureus [4]) [µg/mL]	MIC (Bacteroides fragilis) [µg/mL]	MIC (Escherichia coli [5]) [µg/mL]	MIC (Clostridium perfringens) [µg/mL]	MIC (Cutibacterium acnes) [µg/mL]	MIC (Streptococcus pneumoniae) [µg/mL]	MIC (Klebsiella pneumoniae) [µg/mL]	MIC [6] [µg/mL]	MIC (Streptococcus pyogenes) [µg/mL]	MIC (Pseudomonas aeruginosa) [µg/mL]	MIC (Providencia rettgeri) [µg/mL]	MIC (Staphylococcus aureus [7]) [µg/mL]	IC50 (V79) [µg/mL]	No effect dose (Mus musculus [8]) [mg]
COc1c(N2CCC(N)C2)c(F)c(N)c2c(=O)c(C(=O)O)cn(C3CC3)c12 (stereo not given)	3.1 (≈ 8.24 µM)	0.05 (≈ 0.133 µM)	0.05 (≈ 0.133 µM)	> 100	0.025 (≈ 0.0664 µM)	100	0.05 (≈ 0.133 µM)	1.6 (≈ 4.25 µM)	0.025 (≈ 0.0664 µM)	0.2 (≈ 0.531 µM)	0.8 (≈ 2.13 µM)	0.05 (≈ 0.133 µM)	0.1 (≈ 0.266 µM)	0.8 (≈ 2.13 µM)	0.1 (≈ 0.266 µM)	0.8 (≈ 2.13 µM)	0.2 (≈ 0.531 µM)	0.006 (≈ 0.0159 µM)	–	–
NC1CCCN(c2cc3c(cc2F)c(=O)c(C(=O)O)cn3C2CC2)C1 (stereo not given)	–	–	–	> 100	–	100	–	–	–	–	–	–	–	–	–	–	–	–	560 (≈ 1620 µM)	–
NC1CCN(c2cc3c(cc2F)c(=O)c(C(=O)O)cn3C2CC2)C1 (stereo not given)	12.5 (≈ 37.7 µM)	0.025 (≈ 0.0754 µM)	0.05 (≈ 0.151 µM)	> 300	0.025 (≈ 0.0754 µM)	–	0.025 (≈ 0.0754 µM)	1.6 (≈ 4.83 µM)	0.05 (≈ 0.151 µM)	0.1 (≈ 0.302 µM)	1.6 (≈ 4.83 µM)	0.1 (≈ 0.302 µM)	0.1 (≈ 0.302 µM)	1.6 (≈ 4.83 µM)	0.006 (≈ 0.0181 µM)	0.1 (≈ 0.302 µM)	0.1 (≈ 0.302 µM)	0.1 (≈ 0.302 µM)	–	300
CC1(CN)CCN(c2c(F)cc3c(=O)c(C(=O)O)cn(C4CC4)c3c2Cl)C1 (stereo not given)	0.2 (≈ 0.508 µM)	–	–	< 30	–	<30	–	0.05 (≈ 0.127 µM)	–	0.05 (≈ 0.127 µM)	0.2 (≈ 0.508 µM)	–	–	0.2 (≈ 0.508 µM)	–	–	–	–	8.6 (≈ 21.8 µM)	–
CCOc1c(N2CCC(N)C2)c(F)c(N)c2c(=O)c(C(=O)O)cn(C3CC3)c12 (stereo not given)	12.5 (≈ 32 µM)	0.1 (≈ 0.256 µM)	0.1 (≈ 0.256 µM)	> 100	0.05 (≈ 0.128 µM)	100	0.05 (≈ 0.128 µM)	3.1 (≈ 7.94 µM)	0.05 (≈ 0.128 µM)	0.4 (≈ 1.02 µM)	3.1 (≈ 7.94 µM)	0.05 (≈ 0.128 µM)	0.2 (≈ 0.512 µM)	0.8 (≈ 2.05 µM)	0.1 (≈ 0.256 µM)	3.1 (≈ 7.94 µM)	0.4 (≈ 1.02 µM)	0.013 (≈ 0.0333 µM)	220 (≈ 564 µM)	–
COc1c(N2CCCC(N)C2)c(F)c(N)c2c(=O)c(C(=O)O)cn(C3CC3)c12 (stereo not given)	1.6 (≈ 4.1 µM)	0.1 (≈ 0.256 µM)	0.05 (≈ 0.128 µM)	> 100	0.1 (≈ 0.256 µM)	100	0.025 (≈ 0.064 µM)	1.6 (≈ 4.1 µM)	0.05 (≈ 0.128 µM)	0.2 (≈ 0.512 µM)	0.4 (≈ 1.02 µM)	0.006 (≈ 0.0154 µM)	0.2 (≈ 0.512 µM)	0.8 (≈ 2.05 µM)	0.013 (≈ 0.0333 µM)	1.6 (≈ 4.1 µM)	0.4 (≈ 1.02 µM)	0.006 (≈ 0.0154 µM)	290 (≈ 743 µM)	–
CC1(CN)CCN(c2c(F)cc3c(=O)c(C(=O)O)cn(C4CC4)c3c2F)C1 (stereo not given)	1.6 (≈ 4.24 µM)	–	–	< 30	–	<30	–	0.4 (≈ 1.06 µM)	–	0.1 (≈ 0.265 µM)	0.4 (≈ 1.06 µM)	–	–	0.4 (≈ 1.06 µM)	–	–	–	–	7.7 (≈ 20.4 µM)	–
COc1c(N2CC(C)NC(C)C2)c(F)c(N)c2c(=O)c(C(=O)O)cn(C3CC3)c12 (stereo not given)	3.1 (≈ 7.66 µM)	0.2 (≈ 0.495 µM)	0.2 (≈ 0.495 µM)	> 100	0.2 (≈ 0.495 µM)	100	0.1 (≈ 0.247 µM)	1.6 (≈ 3.96 µM)	0.1 (≈ 0.247 µM)	0.4 (≈ 0.989 µM)	1.6 (≈ 3.96 µM)	0.05 (≈ 0.124 µM)	0.4 (≈ 0.989 µM)	0.8 (≈ 1.98 µM)	0.1 (≈ 0.247 µM)	3.1 (≈ 7.66 µM)	0.8 (≈ 1.98 µM)	0.025 (≈ 0.0618 µM)	–	–
CCOc1c(N2CCC(C)(CN)C2)c(F)cc2c(=O)c(C(=O)O)cn(C3CC3)c12 (stereo not given)	3.1 (≈ 7.68 µM)	0.2 (≈ 0.496 µM)	0.1 (≈ 0.248 µM)	> 100	0.2 (≈ 0.496 µM)	100	0.05 (≈ 0.124 µM)	1.6 (≈ 3.97 µM)	0.2 (≈ 0.496 µM)	0.8 (≈ 1.98 µM)	3.1 (≈ 7.68 µM)	0.1 (≈ 0.248 µM)	0.4 (≈ 0.991 µM)	0.8 (≈ 1.98 µM)	0.1 (≈ 0.248 µM)	1.6 (≈ 3.97 µM)	0.8 (≈ 1.98 µM)	0.013 (≈ 0.0322 µM)	140 (≈ 347 µM)	–
C[C@@H]1CN(c2c(F)cc3c(=O)c(C(=O)O)cn(C4CC4)c3c2F)C[C@H](C)N1	3.1 (≈ 8.21 µM)	–	–	55	–	–	–	1.6 (≈ 4.24 µM)	–	0.2 (≈ 0.53 µM)	0.8 (≈ 2.12 µM)	–	–	1.6 (≈ 4.24 µM)	–	–	–	–	–	30
Nc1c(F)c(N2CCC(N)C2)c(F)c2c1c(=O)c(C(=O)O)cn2C1CC1 (stereo not given)	–	0.006 (≈ 0.0165 µM)	0.025 (≈ 0.0686 µM)	52	0.006 (≈ 0.0165 µM)	–	0.013 (≈ 0.0357 µM)	–	0.003 (≈ 0.00823 µM)	–	–	0.006 (≈ 0.0165 µM)	0.006 (≈ 0.0165 µM)	–	0.025 (≈ 0.0686 µM)	0.05 (≈ 0.137 µM)	0.025 (≈ 0.0686 µM)	0.006 (≈ 0.0165 µM)	–	30
